{"source": "ChEMBL document CHEMBL1821604", "about": "“Anticancer activity and cDNA microarray studies of a (RS)-1,2,3,5-tetrahydro-4,1-benzoxazepine-3-yl]-6-chloro-9H-purine, and an acyclic (RS)-O,N-acetalic 6-chloro-7H-purine” (Eur J Med Chem, 2011)", "format_in_all_cases": "functional", "key": {"[1]": {"system": "HT-29", "assay": "Upregulation of COL1A1 gene expression in human HT-29 cells at IC50 after 48 hrs by cDNA microarray technique relative to control"}, "[2]": {"system": "MCF7", "assay": "Down regulation of KIF3B gene expression in human MCF7 cells at IC50 after 48 hrs by cDNA microarray technique relative to control", "procedure,_shortened": "(§1)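 Cells (8 × 10⁶) were cultured in DMEM with 10% heat-inactivated FBS at 37 °C under 5% CO₂. They were exposed for 48 h to compound at its IC₅₀, with DMSO-treated parallel cultures as controls (final DMSO ≤0.1% v/v). Total RNA was isolated by trizol/chloroform phase separation, RNeasy column cleanup and on-column DNase, then quantified by OD260/OD280. Expression was profiled by cDNA microarray relative to control.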"}, "[3]": {"system": "HT-29", "assay": "Upregulation of GALNT10 gene expression in human HT-29 cells at IC50 after 48 hrs by cDNA microarray technique relative to control"}, "[4]": {"system": "MCF7", "assay": "Down regulation of TSSK6 gene expression in human MCF7 cells at IC50 after 48 hrs by cDNA microarray technique relative to control"}, "[5]": {"system": "MCF7", "assay": "Down regulation of TGM4 gene expression in human MCF7 cells at IC50 after 48 hrs by cDNA microarray technique relative to control"}, "[6]": {"system": "MCF7", "assay": "Down regulation of AF147723 gene expression in human MCF7 cells at IC50 after 48 hrs by cDNA microarray technique relative to control", "procedure,_shortened": "(§2)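 8 × 10⁶ cells exposed 48 h to compound at its IC50 concentration; total RNA isolated with trizol/chloroform and RNeasy columns including on-column DNase step; RNA quantified by OD 260/280; DMSO-treated cultures as control.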"}, "[7]": {"system": "HT-29", "assay": "Down regulation of HAS2 gene expression in human HT-29 cells at IC50 after 48 hrs by cDNA microarray technique relative to control", "procedure,_shortened": "as §1"}, "[8]": {"system": "HT-29", "assay": "Down regulation of PGLYRP4 gene expression in human HT-29 cells at IC50 after 48 hrs by cDNA microarray technique relative to control"}, "[9]": {"system": "HT-29", "assay": "Down regulation of FADS6 gene expression in human HT-29 cells at IC50 after 48 hrs by cDNA microarray technique relative to control", "procedure,_shortened": "as §1"}, "[10]": {"system": "HT-29", "assay": "Down regulation of FLJ32871 gene expression in human HT-29 cells at IC50 after 48 hrs by cDNA microarray technique relative to control", "procedure,_shortened": "as §1"}, "[11]": {"system": "HT-29", "assay": "Down regulation of TCP10 gene expression in human HT-29 cells at IC50 after 48 hrs by cDNA microarray technique relative to control"}, "[12]": {"system": "HT-29", "assay": "Down regulation of NBEA gene expression in human HT-29 cells at IC50 after 48 hrs by cDNA microarray technique relative to control"}, "[13]": {"system": "MCF7", "assay": "Upregulation of ABCD2 gene expression in human MCF7 cells at IC50 after 48 hrs by cDNA microarray technique relative to control"}, "[14]": {"system": "MCF7", "assay": "Upregulation of KIAA1277 gene expression in human MCF7 cells at IC50 after 48 hrs by cDNA microarray technique relative to control"}, "[15]": {"system": "HT-29", "assay": "Down regulation of BAP1 gene expression in human HT-29 cells at IC50 after 48 hrs by cDNA microarray technique relative to control", "procedure,_shortened": "as §2"}, "[16]": {"system": "HT-29", "assay": "Down regulation of CKLFSF5 gene expression in human HT-29 cells at IC50 after 48 hrs by cDNA microarray technique relative to control", "procedure,_shortened": "as §2"}, "[17]": {"system": "HT-29", "assay": "Down regulation of FLOT1 gene expression in human HT-29 cells at IC50 after 48 hrs by cDNA microarray technique relative to control", "procedure,_shortened": "as §1"}, "[18]": {"system": "HT-29", "assay": "Down regulation of NIPSNAP3B gene expression in human HT-29 cells at IC50 after 48 hrs by cDNA microarray technique relative to control"}, "[19]": {"system": "HT-29", "assay": "Down regulation of SLC22A1 gene expression in human HT-29 cells at IC50 after 48 hrs by cDNA microarray technique relative to control"}, "[20]": {"system": "HT-29", "assay": "Down regulation of HIRA gene expression in human HT-29 cells at IC50 after 48 hrs by cDNA microarray technique relative to control", "procedure,_shortened": "as §1"}, "[21]": {"system": "HT-29", "assay": "Down regulation of SNRP70 gene expression in human HT-29 cells at IC50 after 48 hrs by cDNA microarray technique relative to control"}, "[22]": {"system": "HT-29", "assay": "Down regulation of HBZ gene expression in human HT-29 cells at IC50 after 48 hrs by cDNA microarray technique relative to control", "procedure,_shortened": "as §1"}, "[23]": {"system": "HT-29", "assay": "Down regulation of MDGA1 gene expression in human HT-29 cells at IC50 after 48 hrs by cDNA microarray technique relative to control"}, "[24]": {"system": "HT-29", "assay": "Down regulation of TMED9 gene expression in human HT-29 cells at IC50 after 48 hrs by cDNA microarray technique relative to control"}, "[25]": {"system": "HT-29", "assay": "Down regulation of PRKAG1 gene expression in human HT-29 cells at IC50 after 48 hrs by cDNA microarray technique relative to control"}, "[26]": {"system": "MCF7", "assay": "Upregulation of ST3GAL1 gene expression in human MCF7 cells at IC50 after 48 hrs by cDNA microarray technique relative to control"}, "[27]": {"system": "MCF7", "assay": "Upregulation of GABARAPL1 gene expression in human MCF7 cells at IC50 after 48 hrs by cDNA microarray technique relative to control"}, "[28]": {"system": "MCF7", "assay": "Down regulation of P2RY13 gene expression in human MCF7 cells at IC50 after 48 hrs by cDNA microarray technique relative to control"}, "[29]": {"system": "HT-29", "assay": "Upregulation of CDH15 gene expression in human HT-29 cells at IC50 after 48 hrs by cDNA microarray technique relative to control"}, "[30]": {"system": "HT-29", "assay": "Down regulation of SFRS5 gene expression in human HT-29 cells at IC50 after 48 hrs by cDNA microarray technique relative to control"}, "[31]": {"system": "HT-29", "assay": "Down regulation of RHOV gene expression in human HT-29 cells at IC50 after 48 hrs by cDNA microarray technique relative to control", "procedure,_shortened": "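HT-29 cells were grown in DMEM with 10% heat-inactivated FBS at 37 °C under 5% CO2. Cultures of 8 × 10⁶ cells were treated for 48 h; controls got DMSO at ≤0.1% v/v final. Cells were detached with PBS-EDTA and total RNA was extracted with trizol/chloroform and RNeasy columns with on-column DNase. RNA was quantified by OD 260/280 before cDNA microarray comparison with control.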"}, "[32]": {"system": "HT-29", "assay": "Down regulation of GBGT1 gene expression in human HT-29 cells at IC50 after 48 hrs by cDNA microarray technique relative to control", "procedure,_shortened": "as §1"}, "[33]": {"system": "HT-29", "assay": "Down regulation of ARPC4 gene expression in human HT-29 cells at IC50 after 48 hrs by cDNA microarray technique relative to control", "procedure,_shortened": "as §2"}, "[34]": {"system": "HT-29", "assay": "Down regulation of LIR9 gene expression in human HT-29 cells at IC50 after 48 hrs by cDNA microarray technique relative to control", "procedure,_shortened": "as §1"}, "[35]": {"system": "HT-29", "assay": "Down regulation of PLCB4 gene expression in human HT-29 cells at IC50 after 48 hrs by cDNA microarray technique relative to control"}}, "data": [{"smiles": "COC(CN(c1ccccc1CO)S(=O)(=O)c1ccccc1[N+](=O)[O-])n1cnc2ncnc(Cl)c21", "note": "(racemic)", "values": [{"measurement": "fold change (FC)", "setting": "[1]", "value": 4.97}, {"measurement": "fold change (FC)", "setting": "[2]", "value": -2.14}, {"measurement": "fold change (FC)", "setting": "[3]", "value": 3.5}, {"measurement": "fold change (FC)", "setting": "[4]", "value": -2.43}, {"measurement": "fold change (FC)", "setting": "[5]", "value": -2.58}, {"measurement": "fold change (FC)", "setting": "[6]", "value": -2.66}, {"measurement": "fold change (FC)", "setting": "[7]", "value": -2.01}, {"measurement": "fold change (FC)", "setting": "[8]", "value": -2.02}, {"measurement": "fold change (FC)", "setting": "[9]", "value": -2.34}, {"measurement": "fold change (FC)", "setting": "[10]", "value": -2.51}, {"measurement": "fold change (FC)", "setting": "[11]", "value": -2.75}, {"measurement": "fold change (FC)", "setting": "[12]", "value": -2.89}, {"measurement": "fold change (FC)", "setting": "[13]", "value": 2.25}, {"measurement": "fold change (FC)", "setting": "[14]", "value": 2.21}]}, {"smiles": "O=C(OCC1c2ccccc2-c2ccccc21)N1CC(n2cnc3c(Cl)ncnc32)OCc2ccccc21", "note": "(racemic)", "values": [{"measurement": "fold change (FC)", "setting": "[15]", "value": -2.13}, {"measurement": "fold change (FC)", "setting": "[16]", "value": -2.19}, {"measurement": "fold change (FC)", "setting": "[17]", "value": -2.19}, {"measurement": "fold change (FC)", "setting": "[18]", "value": -2.21}, {"measurement": "fold change (FC)", "setting": "[19]", "value": -2.27}, {"measurement": "fold change (FC)", "setting": "[20]", "value": -2.35}, {"measurement": "fold change (FC)", "setting": "[21]", "value": -2.78}, {"measurement": "fold change (FC)", "setting": "[22]", "value": -2.84}, {"measurement": "fold change (FC)", "setting": "[23]", "value": -3.92}, {"measurement": "fold change (FC)", "setting": "[24]", "value": -3.95}, {"measurement": "fold change (FC)", "setting": "[25]", "value": -3.98}, {"measurement": "fold change (FC)", "setting": "[26]", "value": 6.38}, {"measurement": "fold change (FC)", "setting": "[27]", "value": 2.07}, {"measurement": "fold change (FC)", "setting": "[28]", "value": -3.05}, {"measurement": "fold change (FC)", "setting": "[29]", "value": 2.06}, {"measurement": "fold change (FC)", "setting": "[30]", "value": -2.06}, {"measurement": "fold change (FC)", "setting": "[31]", "value": -2.07}, {"measurement": "fold change (FC)", "setting": "[32]", "value": -2.07}, {"measurement": "fold change (FC)", "setting": "[33]", "value": -2.07}, {"measurement": "fold change (FC)", "setting": "[34]", "value": -2.08}, {"measurement": "fold change (FC)", "setting": "[35]", "value": -2.11}]}]}
